Source: PubChem (several laboratories)
PREPL inhibitor – human PREPL enzyme inhibition; AID 2751; 320,000 tested, 0.68% active; inhibition, % at 5.96 µM; recombinant PREPL, fluorescence polarization activity-based probe; in the data active means inhibition above about 43%;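 further: 0% = enzyme with DMSO and 100% = wells lacking enzyme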
Target sequence (Q4J6C6 whole entry, looked up): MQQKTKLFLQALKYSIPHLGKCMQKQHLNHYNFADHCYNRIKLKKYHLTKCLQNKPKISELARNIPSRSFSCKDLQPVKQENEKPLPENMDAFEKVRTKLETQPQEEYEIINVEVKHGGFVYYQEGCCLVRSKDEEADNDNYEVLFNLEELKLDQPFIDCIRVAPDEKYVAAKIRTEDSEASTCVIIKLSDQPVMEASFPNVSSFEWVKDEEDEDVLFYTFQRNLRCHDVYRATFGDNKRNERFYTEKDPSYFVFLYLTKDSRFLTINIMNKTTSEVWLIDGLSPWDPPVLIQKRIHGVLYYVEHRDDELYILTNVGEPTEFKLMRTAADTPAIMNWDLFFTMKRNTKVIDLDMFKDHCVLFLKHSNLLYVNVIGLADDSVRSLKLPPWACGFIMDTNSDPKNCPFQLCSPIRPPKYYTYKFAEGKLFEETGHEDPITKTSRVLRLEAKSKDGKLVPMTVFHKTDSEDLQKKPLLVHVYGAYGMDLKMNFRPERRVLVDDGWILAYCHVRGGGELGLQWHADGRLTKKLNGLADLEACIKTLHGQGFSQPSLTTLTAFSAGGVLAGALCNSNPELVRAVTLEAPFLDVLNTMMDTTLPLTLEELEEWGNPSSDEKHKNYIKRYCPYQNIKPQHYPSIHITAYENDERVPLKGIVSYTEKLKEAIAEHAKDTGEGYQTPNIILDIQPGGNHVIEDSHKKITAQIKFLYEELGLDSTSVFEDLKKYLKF
iPSC survival up – increases survival of single human iPS cells | hiPSC single-cell survival, ATPlite luminescence; 100% = ROCK inhibitor wells, 0% = DMSO | survival enhancement, % at 20 µM | 360,000 tested, 0.044% active; in the data active means survival enhancement above about 18%;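 further: cells exposed to compounds for 16 hours before the ATP read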
eLon inh – inhibits E. coli Lon protease | P0A9M0 | 360,000 tested, 0.42% active | inhibition, % at 7.94 µM | purified E. coli Lon protease, fluorescence polarization | AID 602123; in the data active means inhibition above about 13%, passing the limit was not always enough;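 further: 0% = enzyme with probe and DMSO and 100% = no enzyme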
MT1-MMP act inh – MT1-MMP (human) activation inhibition | GFP/RFP ratio change, % at 20 µM | P50281 | HT1080 RFP-PRO-GFP cells, GFP/RFP ratio fluorescence, overnight; percent of plate control window, DMSO zero | AID 651647 | 360,000 tested, 0.061% active;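 active means GFP/RFP ratio change of at least 30% with cell ATP level not reduced by more than half and red fluorescence within 50% of control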
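Compound: 20 µM single dose, 1% DMSO / System: HT1080 RFP-PRO-GFP cells / Controls: DMSO and RFP-L50D-GFP cell wells / Read-out basis: GFP/RFP fluorescence ratio / Schedule: overnight compound exposure at 37 °C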
SKN-1 inh – inhibitors of C. elegans SKN-1; C. elegans VP596 Pgst-4::GFP/RFP ratio, acrylamide-induced, 24 h; 360,000 tested, 0.49% active; inhibition, % at 21.8 µM;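 active means interference check ratio from 0.5 to 1.5 plus GFP to RFP signal ratio inhibition reaching or exceeding a fixed threshold, cut at about 30% in these data, passing the limit was not always enough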
TbMetRS inhib – Trypanosoma brucei MetRS inhibition. purified T. brucei MetRS, ATP depletion, Kinase-Glo luminescence. inhibition, % at 11.9 µM. 360,000 tested, 0.4% active. AID 624268;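 active means inhibition above a per-plate cutoff of the control wells' mean inhibition plus 3 SD, cut at about 5.5% in these data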;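 further: 0% = DMSO wells median and 100% = median of wells with control inhibitor compound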
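Dosing: 11.9 µM single point; system: parasite MetRS enzyme; technique: luminescence of leftover ATP; times: 15 min enzyme-compound preincubation, 2 h reaction, 10 min detection, 25 °C; replicates: each compound tested once; read-out basis: percent inhibition relative to median high and low control wells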
eLon confirm – E. coli Lon inhibition confirmation | shares compounds with eLon inh | purified E. coli Lon, fluorescence polarization | inhibition, % at 7.94 µM | 1,400 tested, 31% active | AID 602230; in the data active means inhibition above about 16%;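 further: 0% = enzyme with probe and DMSO and 100% = no enzyme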
* marks the source's active call; other numbers are inactive results; / = no result shown; + = active, no number. Only some compounds are listed: those with a hit (about 1.8% of all), similar ones and a draw of the others.

SMILES	PREPL inhibitor	iPSC survival up	eLon inh	MT1-MMP act inh	SKN-1 inh	TbMetRS inhib	eLon confirm
COc1cccc(CNc2nc3ccccc3n2CCN2CCCCC2)c1	33	-3	4	3	2	1	/
CN1CC2([N+](=O)[O-])CC=C(OCCO)C([N+](=O)[O-])(C1)C2 (centres undefined)	3	2	2	0	1	-1	/
O=C(O)c1ccc(CN2C(=O)CSC2=S)cc1	-143	0	16*	30	28	0	-7
COc1ccc(CNCC(O)(c2ccc(Cl)cc2)c2ccc(Cl)cc2)cc1	-34	-3	48*	9	-3	-1	-1
CCNc1ccc2noc3c2c1C(=O)c1ccccc1-3	107*	0	+	-100	54	-1	183*
N#Cc1cnc(SCC(=O)N2CCCC2)nc1N	1	0	14*	-2	3	0	-11
Cc1ccc(NC(=O)c2ccccc2N(C)S(C)(=O)=O)cc1C	29	-2	-2	-3	4	-1	/
O=C(NCC1CCN(Cc2ccccc2)CC1)[C@H]1O[C@@H](n2ccc(=O)[nH]c2=O)[C@H](O)[C@@H]1O	/	0	4	0	-1	0	/
Cc1c2ccccc2nc2c(F)c(NCCO)c(F)c(F)c12	40	-3	50*	-34	24	-1	+
Cc1onc(-c2c(Cl)cccc2Cl)c1C(=O)N=C(N)N1CCCC1	22	0	33*	0	2	0	1
NC(=O)NC(CC(=O)Nc1cccnc1)c1cccc(Br)c1 (centres undefined)	7	0	-1	-3	-13	1	/
COc1ccc(-c2c(-c3cc(OC)cc(OC)c3)n(C)c3ccc(-c4ccc5cc[nH]c5c4)cc23)cc1	4	1	1	0	12	0	/
CC1(C(=O)NS(=O)(=O)c2cccc(F)c2)CCN1C(=O)C1(c2ccc(Cl)cc2)CCC1 (centres undefined)	/	4	-7	-3	2	0	/
Cc1ccc(C2C3CN(C(C)C)CC=C3C(C#N)=C(N)C2(C#N)C#N)cc1 (centres undefined)	0	-3	36*	-200	14	0	48*
COC(=O)C1=C(C)NC(C)=C(C(=O)OCC2CCCO2)C1c1cccc(Cl)c1 (centres undefined)	7	0	22*	-5	0	-1	-1
Cc1cc(C)c(C#N)c(SCC(=O)C2CC2)n1	9	-1	-8	-1	-15	-1	/
Cc1ccc(S(=O)(=O)/N=C(/Nc2c(C)n(C)n(-c3ccccc3)c2=O)c2ccccc2)cc1	-5	-1	-8	2	3	2	/
COc1cc(C(=O)C(=O)N2CCN(c3ccccc3)CC2)cc2ccccc12	/	/	/	3	13	0	/
O=C(NC12CC3CC(CC(C3)C1)C2)c1cnccn1	-1	0	15*	1	22	0	-22
CCCn1c(NC(=S)Nc2ccccc2)nc2ccccc21	2	0	-3	6	7	-1	/
CC(OC(=O)c1ccc(CN2CCCC2=O)cc1)C(=O)Nc1ccc(Cl)cc1 (centres undefined)	11	0	24*	3	10	0	60*
O=C1Nc2cc(C(=O)N3CCOCC3)ccc2S/C1=C/c1ccccc1F	/	-1	-9	-4	13	0	/
Cc1[nH]c2ccc3c(ncn3CCC#N)c2c1C	23	0	29*	5	-7	-1	-11
CN(C)c1ccc2c3c(cccc13)C(=O)N(c1ccccc1)C2=O	1	/	/	/	/	/	/
Cc1oc(/N=C/c2ccc(O)cc2O)c(C#N)c1C	-1	-2	14*	3	8	0	-170
SMILES	PREPL inhibitor	iPSC survival up	eLon inh	MT1-MMP act inh	SKN-1 inh	TbMetRS inhib	eLon confirm
N=c1c2c(-c3ccccc3)c(-c3ccccc3)n(Cc3ccco3)c2ncn1CCCN1CCOCC1	28	-1	14*	8	-7	-1	-1
S=C(NCCc1ccccn1)Nc1ccc(Cl)cc1Cl	-16	0	-8	7	10	0	/
Cc1ccc(Nc2nc(-c3sc(N)nc3C)cs2)cc1	/	0	-19	1	-1	-1	/
O=c1nc2c(O)cccn2c2c1c(=O)[nH]c1ccccc12	/	4	156*	-53	3	0	142*
COc1ccc2c3c(cccc13)C(=O)CC2	/	0	+	-10	50	0	+
Cc1cc(C)n2nc(CNS(=O)(=O)c3cccc([N+](=O)[O-])c3)nc2n1	-1	0	-8	0	0	0	/
CCOC(=O)C1CCCN(c2c(Nc3ccc(OCC)cc3)c(=O)c2=O)C1 (centres undefined)	4	0	-10	3	-19	0	/
O=C(NCc1ccccc1)C(c1ccc(F)cc1)N1CCN(c2ccccc2F)CC1 (centres undefined)	/	/	/	-3	-8	0	/
O=C(Nc1ccccc1)C1=C[C@@H](c2ccc(Br)cc2)C[C@@H](OCc2ccc(CO)cc2)O1	19	-2	-4	1	14	0	/
CC(=O)[C@H]1CC[C@@H](c2ccccc2)N(S(=O)(=O)c2ccc(C)cc2)C1	/	/	/	0	-4	0	/
COc1ccc(/C=C(\C#N)c2nc3ccccc3[nH]2)cc1O	/	-1	-3	7	17	1	/
CCn1nnc(C(=O)O)c1C(=O)O	-1	4	16*	1	-11	-1	-8
Oc1ccc(/C=N/NC(=S)Nc2cccnc2)c(O)c1O	/	0	24*	-5	10	2	27*
COc1cccc(-c2cnc(C(O)c3ccccc3)[nH]2)c1 (centres undefined)	/	-2	5	2	-7	0	/
COc1cccc2c(=O)cc(C)n(CC(=O)Nc3cccc(C)c3)c12	-12	1	-9	-3	-1	1	/
CC1CN(Cc2csc(-c3ccc(Cl)cc3)n2)CC(C)O1 (centres undefined)	14	0	15*	3	7	-1	-7
O=C1OC[C@@H]2CCCN2C(=O)[C@@H](CC(=O)N(CCO)Cc2ccccc2)C/C=C\C[C@@H]1Cc1ccc(F)cc1	27	-3	-6	0	6	0	/
CC1(C)OC2CC3C4CCC5=CC(=O)C=CC5(C)C4(F)C(O)CC3(C)C2(C(=O)CO)O1 (centres undefined)	/	1	-8	4	17	-1	/
CC1CCN(C(=O)C(C)NCc2ccc(F)cc2)CC1 (centres undefined)	11	-1	36*	-5	3	-1	3
